The record followed here is ChEMBL document CHEMBL3992505, “Optimization of substituted imidazobenzodiazepines as novel asthma treatments” (Eur J Med Chem, 2017).

The test system of data set [1] is Liver. Put plainly: Metabolic stability in human liver microsomes assessed as compound remaining at 10 uM after 1 hr by LC-MS/MS analysis. The class given is ADME, microsome. A digest of the protocol: (§1)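 Compound stability was measured in human or mouse liver microsomes as percent remaining after 1 h. Data came from two independent experiments, each run in triplicate.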
Background: Liver microsomes are vesicles of endoplasmic reticulum, rich in cytochrome P450 enzymes.

Another data set deals with Mus musculus. In words: Neurotoxicity in Swiss Webster mouse assessed as induction of senorimotor impairment at 15 mg/kg administered 10 mins prior to testing and measured for 3 mins at 10 to 60 mins after drug administration by rotarod method. The class given is toxicity, organism-based. Conditions: in vivo. (In general: Falling from the rotarod earlier than controls is read as motor impairment.)

Data set [2] can be described thus: Cytotoxicity in HEK293 cells after 48 hrs by Cell-titer Glo reagent based assay. Particulars: human, read-out: LD50. In short, it runs like this:
(§2)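 Cells (HEK293, HepG2 or BEAS2B) exposed to compounds at a range of concentrations for 48 h; viability read by Cell-Titer Glo luminescence. Normalized to DMSO (negative) and 3-dibutylamino-1-(4-hexyl-phenyl)-propan-1-one at 150 μM final in DMSO (positive).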

Data set [3] in a line: Half life in human liver microsomes at 10 uM by LC-MS/MS analysis. Format: ADME, microsome.
Data set [4] in a line: Cytotoxicity in human BEAS2B cells after 48 hrs by Cell-titer Glo reagent based assay. Further details: species or system BEAS-2B. Conditions: read-out: LD50. A digest of the protocol: as §2
The nature of data set [5]: Half life in mouse liver microsomes at 10 uM by LC-MS/MS analysis. The class given is ADME, microsome. Particulars: liver microsomes.
A short description of data set [6]: Cytotoxicity in human HepG2 cells after 48 hrs by Cell-titer Glo reagent based assay. Conditions: read-out: LD50. In short, it runs like this: as §2
For data set [7], the system named is Liver. In words: Metabolic stability in mouse liver microsomes assessed as compound remaining at 10 uM after 1 hr by LC-MS/MS analysis. Format: ADME, microsome. In short, it runs like this:
as §1

Data set [8] in a line: Solubility of the compound in 50% PBS/40% propylene glycol/10% DMSO at 10 uM. The class given is physicochemical. Particulars: buffer.
The nature of data set [9]: Solubility of the compound in PBS/1% DMSO at 10 uM. Format: physicochemical. Particulars: buffer. A digest of the protocol: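 Solubility was judged at 10 μM in PBS containing 1% DMSO.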

Where only a bound is given, the exact number is not on record here.

A word on the half-life: it is the time in which the quantity being followed falls by half. Low readings indicate fast loss, high ones slow loss. Turning to `COc1ccc2c(c1)C(=O)N1CCC[C@H]1c1c(C(=O)OC(C)(C)C)ncn1-2`, the values for the Stability in the data set on Liver [1] and in the data set on Liver [7] were 92.1% and 16.2%, respectively. Moreover, the Activity entry in the data set on Mus musculus is given as “Toxic”. Also, the CC50 at 48 h in [2] is above 100 µM; in data set [4], above 200 µM; in [6], above 400 µM. Further, the half-life at 10 µM amounted to 11.9 h in data set [3] and 0.402 h in [5].
Turning to `CCSC(=O)c1ncn2c1[C@@H]1CCCN1C(=O)c1cc(OC)ccc1-2`, the solubility result in [8] and in data set [9] was “Insoluble” in each case. Further, the CC50 at 48 h in [2], in data set [4] and in data set [6] was above 100 µM each time.
`COc1ccc2c(c1)C(=O)N1CCC[C@H]1c1c(C(=O)SC(C)(C)C)ncn1-2`: the solubility entry in data set [8] and in data set [9] was “Insoluble” each time. Moreover, the CC50 at 48 h in data set [2] is 18.8 µM; in [4], above 100 µM; in data set [6] it was above 100 µM.
On to `[2H]C([2H])([2H])Oc1ccc2c(c1)C(=O)N1CCC[C@H]1c1c(C(=O)SCC)ncn1-2`, for which the solubility entry in [8] and in data set [9] was “Insoluble” throughout. Also, the CC50 at 48 h in [2], in data set [4] and in data set [6] was above 100 µM throughout.
With `COc1ccc2c(c1)C(=O)N1CCC[C@H]1c1c(C(=O)OC(C(F)(F)F)C(F)(F)F)ncn1-2`, the solubility result in data set [8] and in data set [9] was “Insoluble” throughout. The CC50 at 48 h is above 200 µM in data set [2], above 400 µM in data set [4] and above 400 µM in data set [6].
